The record followed here is the RNAGym collection of RNA variant scans (doi:10.1126/science.aae0568).

B1: tRNA (parent)
chain: GUUCCGUUGGCGUAAUGGUAACGCGUCUCCCUCCUAAGGAGAAGACUGCGGGUUCGAGUCCCGUACGGAACG

This sample holds only a part of the variants without activity.

The variants in this data set derive from B1. The data set can be described thus: yeast fitness relative to wild type (ratio to wild type); higher = fitter; tRNA-Arg(CCU), competitive growth, 37 C, YPD. Summed up:
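A pool of Saccharomyces cerevisiae strains, each with a tRNA-Arg(CCU) gene variant at the native genomic locus, was competed in YPD at 37°C for 24 hours across six parallel replicates. The variants had been chemically synthesised at a 3% per-site mutation rate over 69 sites, and gene amplicons before and after competition were read by 100-nucleotide paired-end sequencing. Darwinian fitness relative to wild type rested on changes in genotype frequencies. Genotypes required ≥ 100 starting reads, and estimates < 0.5 were set to 0.5.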
Regarding GUUCCGUGGCCGUAAUGGUAACGCGUCUCCCUCCUAAGGCGAAGACUGCGGGUUCGAGUCCCGUACGGAACG [U8G G10C A40C], the yeast fitness was at most 0.5.

Regarding GUUCCGUUGCCGUAAGGGUAACGCGUCUCCCUCCUAAGGAGACGACUGCGCGUUCGAGUCCCGUACGGAACG [G10C U16G A43C G51C], the yeast fitness is at most 0.5.

Consider GUUCCGUUGGCGUAAUGGUCACGCGUAUCCCUCCUAAGGAGAAGACUGCGGAUUCGAGUCCCGUACGGAACG [A20C C27A G52A], for which the yeast fitness was at most 0.5.

For the variant GUUCCGUUGGCGUAAUGGUAACGCGUCCCCCUCCUACGGUGAAGACUGCGGGUUCGAGUCCCGUACGGAACG [U28C A37C A40U], the yeast fitness came out at 0.568.

GUUCCGUUGACGUAAUGGUAACGCGUCUCCCUCCUAAGGAGAUGACUGCGGGUUCGAGUUCCGUACGGAACG [G10A A43U C60U]: the yeast fitness is at most 0.5.

Turning to GUUUCGUUGGCGUAAUGGUAACGCGUCUCACUCCUAAGGAGAAGACUGCUGGUUCGAGUCCCGUACGGAACG [C4U C30A G50U], the yeast fitness was found to be 0.715.

On to GUUCCGUUGGCGUAAUGGUAACGAGUCUCCCUCCUAAGGAGAAGACUGCGAGUUCGAGUCCCGUACGGAACG [C24A G51A], for which the yeast fitness amounted to 0.53.

Consider GUUCCGUUGGCGUAAUGGUAACGGGUCUCGCUCGUAAGGAGAAGACUGCGGGUUCGAGUCCCGUACGGAGCG [C24G C30G C34G A70G], for which the yeast fitness was at most 0.5.

Consider GUUCCGUUGGGAUAAUGGUAACGCGUCUCCCUCCUAAGGAGUAGACUGCGGGUUCGAGUCACGUUCGGAACG [C11G G12A A42U C61A A65U], for which the yeast fitness is 0.528.

In the case of GUUUCGUUGGCGUAAUGGUAACGAGACUCCCUCCUAAGGAGAAGACUGCGGGUUCGAGUCCCGUACGGAACG [C4U C24A U26A], the yeast fitness was at most 0.5.

Regarding GUUGCGUUGGGGUAAUGGCAACCCGUCGCCCUCCUAAGGAGAAGACUGCGGGUUCGAGUCGCGUACGGAACG [C4G C11G U19C G23C U28G C61G], the yeast fitness was at most 0.5.

For GUUCCGUUGGCGUAGUGGUAACGCGUCUCCCUCUUAAGGUGAAGACUGCGGGUUCGAGUCCCGUACGGCACG [A15G C34U A40U A69C], the yeast fitness is at most 0.5.

With GUUCCGUUGGCGUAAUGGCAACGCGUCUCCCUCCUAAGGAGAAGACUGCGCGUUCGAGUCCCGUACGGAACG [U19C G51C], the yeast fitness was found to be 0.519.

Turning to GUUCAGUUGGCGUACUGGUAACGCGUCUCCCUCCUAAGCAGAAGACUGCGGGUUCGAGUCCCGUACGGAACG [C5A A15C G39C], the yeast fitness was at most 0.5.

As to GUUCCGUUCGCGUAAUGGUAACGCGUCUCCCUCCUAAGGAGAAGACUGCCGGGUCGAGUCCCGUACCGAACG [G9C G50C U53G G67C], the yeast fitness worked out at 0.68.

For GUUCCGUUAGCGUAAUGGUAACGCGUCUCCCUCCUAAGGAGAAGACUGCGGGUUCGGGUCCCGUACGGAACG [G9A A57G], the yeast fitness came out at 0.933.

In the case of GUUCCGUUGGCGUAAUGGCAACGAGUCUCCCUCCUAAGGAGAAGACCGCGGGUUCGAGUCCCGUACGGAACG [U19C C24A U47C], the yeast fitness was at most 0.5.

Consider GUUCCGUUGGCGUAAUGGUAACCCGUCUCCCUCCUAAGGACAAGACUGUGGGUUCGAGUCCCGUACGGAACG [G23C G41C C49U], for which the yeast fitness was at most 0.5.

Consider GUUCCGUGGGCGUAAUGGUAACGCGACUCCCUCCUAAGGAGAAGACUGCGGGUUCGAGUCCCGUAUCGAACG [U8G U26A C66U G67C], for which the yeast fitness was determined as 0.847.

Take GUUCCGUUGGCGUAUUGGUAACGCGUCUCGCUCCUAAGGAGAAGACUGCGGGUUCGAGUCUCGUACGAAACG [A15U C30G C61U G68A]: the yeast fitness is at most 0.5.

GUUCCGUUGGCGUAAUGGUAACGCGUCUCCCUCCUAAGGAGAAGACUGCGGGUUGAAGUCCCGUACGGAACG [C55G G56A]: the yeast fitness was 0.628.

With GUUCCGUUGGGGUAAUGGUAACGCGUCUCCCUCCUAAGGAGAAGACUGCGGGUUCGAGUCCCGUAUGGAACG [C11G C66U], the yeast fitness came to 0.615.

Turning to GUUCCGUUGGCGUAAUGGUAACGCGGCUCCCUCCUAAGGAGAAGACUGCGGGUUCGAGUCCCCUAUGGAACG [U26G G63C C66U], the yeast fitness is at most 0.5.

With GUUCAGUUGGCGUAAUGGUAACGCGUCUCCCUCCUGAGGAGCUGACUGCGGGUUCGAGUCCCGUACGGAACG [C5A A36G A42C A43U], the yeast fitness was at most 0.5.

For the variant GUUCCGAUGGCCUAAUGGUGACGCGUCUCCCUCUUAAGGAGAAGACUGGGGGUUCGAGUCCCGUACGGAACG [U7A G12C A20G C34U C49G], the yeast fitness was at most 0.5.

Take GUUCCGUUGGCGUAAUGGUAACGCGUCUCCCUCCUAAGGAGAAGAGUGAGGGUUCGAGUCUCGUACGGAACG [C46G C49A C61U]: the yeast fitness came to 0.597.

Take GUUCCGUUGGCGUAAUGGUAACGCGUCUCUCUCCUGAGGAGAAAACUGCGGGUUCGAGUCCCGUACGGAACG [C30U A36G G44A]: the yeast fitness was determined as 0.638.

With GUUCCGUUGGCGUAAUGGUAACGCGUCUCCCUCUUAAGGAGAAGACUGCGGGUUUGAGUCCCGUACGGAACG [C34U C55U], the yeast fitness came to 0.569.

Turning to GUUCCAUUGGCGUAAUGGUAACGCGUCUUCCUCCUAAGGAGAAGACUGCCGGCUCGUGUCGCGUACGGAACG [G6A C29U G50C U53C A57U C61G], the yeast fitness was at most 0.5.

For the variant GUUCCGUUGGCGUACUGGUAACGCGUUUCUCGCCAACGGAGAAGACUGCGGGUUCGUGUCCCGUACGGAACG [A15C C27U C30U U32G U35A A37C A57U], the yeast fitness is at most 0.5.

Take GUUCCGUUGGCGUAAUGGUAACGCGUCUCCCUCUUAAGGAGAAGACUGCGGGUUCGCGUCCCGUACGGCACG [C34U A57C A69C]: the yeast fitness stood at 0.738.

GUUCGGUUGGCGUAAUGGUAACGCGUCUGCCUCCUAAGGACAAGACUGCGGGUUCGAGUCCCGUACGGAACG [C5G C29G G41C]: the yeast fitness is at most 0.5.

Turning to GUUCCGUUGGCGUAAUGCUAACGCGUCUCCGUCCUAAGGAGAACACUCCGGGUUCGAGUCCCGUAUGGAACG [G18C C31G G44C G48C C66U], the yeast fitness was at most 0.5.

As for GUUCCGUUGGCGUGAGGCUAACGCGUCUCCCUCCUAAGGAGAAGACUGCGGGUUCGAGACCCGUUCGGAACG [A14G U16G G18C U59A A65U], the yeast fitness was at most 0.5.

Consider GUUCCGUUGCCGUAAUGGUAACGCGUUUCUCUCCUAAGGAGAAGACUGCGGGAUCGAGUCCCGUACGGCACG [G10C C27U C30U U53A A69C], for which the yeast fitness was at most 0.5.

Take GUUCGGCUGGCGUAAUGGUAACGCGUCUCCCUCCUCAGGAGAAGACUGCGGGUUCGUGUCACGUAGGGAACG [C5G U7C A36C A57U C61A C66G]: the yeast fitness was at most 0.5.

Turning to GUUACGUUGGCGUAAUGGUAACGCGACUCCCUCCUCAGGAGAAGACUGGGGGUUCGAGUCCCGUACGGAACG [C4A U26A A36C C49G], the yeast fitness worked out at 0.583.

GUUCCGUUGGCGCAAUGGUAACGCGUCUUCCUCCUAAGGAGAAGACUGCGGGUUUGAGUCCCGUACGGAACG [U13C C29U C55U]: the yeast fitness is at most 0.5.
